Experimental data as given in ChEMBL document CHEMBL1130029 (J Med Chem, 1997).
“And” between values parts separate entries of the source, which are not always exact repeats. Identical values can stand only once.

Key:
[1] = species: Homo sapiens; test: In vitro hepatic microsomal metabolism in human; format: functional; settings: Liver
Method in brief: (§1)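 Microsomes from F344 rat, beagle dog, cynomolgus monkey or pooled human were incubated at 37 °C in a shaking bath. The oxidative arm used pH 7.4 Tris with NADPH and was run 3 h. The glucuronidation arm used pH 7.4 Tris-Brij with MgCl2 and UDPGA and was run 1 h. Compound was added from an acetone stock. Reactions were stopped with chilled acetonitrile, and unincubated controls were compared. Remaining parent was measured by HPLC.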

[2] = species: Canis familiaris; test: In vitro hepatic microsomal metabolism in dog; format: functional; settings: Canis lupus familiaris, Liver; method in brief: as §1
[3] = species: Rattus norvegicus; test: In vitro hepatic microsomal metabolism in rat; format: functional; settings: Liver; method in brief: as §1
[4] = Oral bioavailability in Rhesus monkey (dose 16 mg/kg); format: ADME, organism-based, Macaca mulatta; settings: in vivo
Method in brief: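 Two female and two male rhesus monkeys were dosed orally (16 mg/kg) and then iv (1 mg/kg) after a 2-week washout. Plasma was sampled from 1 min to 8 h, extracted liquid-liquid into benzene or cyclohexane, and quantified by reverse-phase HPLC (detection limit 10 ng/mL). AUC was calculated by the trapezoidal rule, and bioavailability = (AUCpo/dose)/(AUCiv/dose) × 100.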

[5] = species: Mus musculus; test: In vitro hepatic microsomal metabolism in mouse; format: functional; settings: Liver
[6] = system: Monkey; test: In vitro hepatic microsomal metabolism in monkey; format: functional; settings: Cercopithecidae, Liver; method in brief: as §1
[7] = system: Human rhinovirus sp.; test: Compound was tested for resistance (survivors(%)) by extended cycle replication assay conducted in 1 ug/mL Enviroxime. wild type; format: functional
Method in brief: (§2)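 Values are expressed relative to a no-drug control. Mutants of rhinovirus 14 were isolated, sequenced and assayed for resistance by earlier-reported procedures.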

[8] = system: Human rhinovirus sp.; test: Compound was tested for resistance (survivors(%)) by extended cycle replication assay conducted in 1 ug/mL Enviroxime.(3A amino acid substitution Ile 42 to Val); format: functional; method in brief: as §2
[9] = system: Human rhinovirus sp.; test: Compound was tested for resistance (survivors(%)) by extended cycle replication assay conducted in 1 ug/mL Enviroxime.(3A amino acid substitution Met 54 to Ile); format: functional; method in brief: as §2
[10] = system: Human rhinovirus sp.; test: Compound was tested for resistance (survivors(%)) by extended cycle replication assay conducted in 1 ug/mL Enviroxime.(3A amino acid substitution Glu 51 to Val); format: functional; method in brief: as §2
[11] = system: Human rhinovirus sp.; test: Compound was tested for resistance (survivors(%)) by extended cycle replication assay conducted in 1 ug/mL Enviroxime.(3A amino acid substitution Ile 77 to Val).; format: functional; method in brief: as §2
[12] = system: Human rhinovirus sp.; test: Compound was tested for resistance (survivors(%)) by extended cycle replication assay conducted in 1 ug/mL Enviroxime.(3A amino acid substitution Glu 34 to Val).; format: functional; method in brief: as §2
[13] = system: Human rhinovirus sp.; test: Compound was tested for resistance (survivors(%)) by extended cycle replication assay conducted in 1 ug/mL Enviroxime.(3A amino acid substitution Asp 28 to Tyr).; format: functional; method in brief: as §2
[14] = system: Human rhinovirus sp.; test: Compound was tested for resistance (survivors(%)) by extended cycle replication assay conducted in 1 ug/mL Enviroxime.(3A amino acid substitution Ile 32 to Val); format: functional; method in brief: as §2
[15] = system: Human rhinovirus sp.; test: Compound was tested for resistance (survivors(%)) by extended cycle replication assay conducted in 1 ug/mL Enviroxime.(3A amino acid substitution Gly 72 to Ser); format: functional; method in brief: as §2
[16] = system: Rhesus monkey; test: In vivo plasma levels in Rhesus monkey was determined at a dose of 8 mg/kg administered orally; format: functional, organism-based; parameters: dose 8 mg/kg; settings: Cercopithecidae
[17] = species: Rattus norvegicus; test: In vitro hepatic microsomal metabolism in rat.; format: functional; settings: Liver; method in brief: as §1
[18] = species: Mus musculus; test: In vitro Hepatic microsomal metabolism in mouse; format: functional; settings: Liver
[19] = system: Rhesus monkey; test: In vivo plasma levels in Rhesus monkey was determined at a dose of 8 mg/kg administered orally; none detected; format: functional, organism-based; parameters: dose 8 mg/kg; settings: Cercopithecidae
[20] = system: rhinovirus B14; test: % survivors was determined against mutants of human rhinovirus 14 by extended cycle replication assay in 1 ug/mL enviroxime by different amino acid substitution by different amino acid substitution; format: functional; method in brief: as §2
[21] = system: Human rhinovirus sp.; test: (§3) % survivors was determined against mutants of human rhinovirus 14 by extended cycle replication assay in 1 ug/mL enviroxime by different amino acid substitution; format: functional; method in brief: as §2
[22] = system: rhinovirus B14; test: as §3; format: functional; method in brief: as §2
[23] = system: rhinovirus B14; test: % survivors was determined against mutants of human rhinovirus 14 by extended cycle replication assay in 1 ug/mL enviroxime; format: functional; method in brief: as §2

## C#C/C=C(\c1ccc(F)cc1)c1ccc2nc(N)n(S(=O)(=O)C(C)C)c2c1
[1]
  Metabolism: 12%
[2]
  Metabolism: 31%
[3]
  Metabolism: 29%
[4]
  bioavailability: 23%
[5]
  Metabolism: 13%
[6]
  Metabolism: 37%

## C#C/C=C(\c1ccc(OCC)cc1)c1ccc2nc(N)n(S(=O)(=O)C(C)C)c2c1
[4]
  bioavailability: 4%

## C#C/C=C(\c1ccc(OC)cc1)c1ccc2nc(N)n(S(=O)(=O)C(C)C)c2c1
[7]
  Survivors: 0.05%
[4]
  bioavailability: 5%
[8]
  Survivors: 5.6%
[9]
  Survivors: 3.5%
[10]
  Survivors: 3.8%
[11]
  Survivors: 2.2%
[12]
  Survivors: 5%
[13]
  Survivors: 4.7%
[14]
  Survivors: 2.3%
[15]
  Survivors: 6.8%

## C#C/C=C(\c1ccccc1)c1ccc2nc(N)n(S(=O)(=O)C(C)C)c2c1
[4]
  bioavailability: 9%
[16]
  Plasma concentration: 70 ng/mL

## C#C/C=C(\c1ccc(SC)cc1)c1ccc2nc(N)n(S(=O)(=O)C(C)C)c2c1
[4]
  bioavailability: 5%

## C/C=C(\c1ccccc1)c1ccc2nc(N)n(S(=O)(=O)C(C)C)c2c1 [ENVIRADENE]
[1]
  Metabolism: 73%
[17]
  Metabolism: 27%
[2]
  Metabolism: 40%
[16]
  Plasma concentration: 14 ng/mL
[16]; tested as the 2H-labelled form
  Plasma concentration: 10 ng/mL
[6]
  Metabolism: 88%
[18]
  Metabolism: 36%

## C#C/C=C(\c1ccc([S+](C)[O-])cc1)c1ccc2nc(N)n(S(=O)(=O)C(C)C)c2c1 (configuration not stated)
[4]
  bioavailability: 3%

## C=C/C=C(\c1ccccc1)c1ccc2nc(N)n(S(=O)(=O)C(C)C)c2c1
[19]
  Plasma concentration: none detected

## CC(C)S(=O)(=O)n1c(N)nc2ccc(/C(=N/O)c3ccccc3)cc21 [ENVIROXIME]
[20]
  Survivors: 1.5%
[1]
  Metabolism: 98%
[7]
  Survivors: 0.07%
[2]
  Metabolism: 37%
[3]
  Metabolism: 39%
[8]
  Survivors: 1.7%
[9]
  Survivors: 1.9%
[5]
  Metabolism: 24%
[10]
  Survivors: 1.3%
[11]
  Survivors: 0.7%
[6]
  Metabolism: 80%
[12]
  Survivors: 1.5%
[21]
  Survivors: 1.1% and 0.03%
[22]
  Survivors: 5.5%
[13]
  Survivors: 2%
[14]
  Survivors: 0.7%
[23]
  Survivors: 0.6% and 2.1%
[15]
  Survivors: 4.9%
